Measured values as given in ChEMBL document CHEMBL3593160, “Orally active ghrelin receptor inverse agonists and their actions on a rat obesity model” (Bioorg Med Chem, 2015).
Calls of active or inactive are those of the source. No cut-off for these calls is given here.

Legend:
[1] = molecular target: Growth hormone secretagogue receptor type 1 (Rattus norvegicus) (UniProt O08725); experiment: Inverse agonist activity rat ghrelin receptor expressed in HEK293 cells by luciferase reporter gene assay relative to control; assay type: cell-based
Outline: (§1)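 HEK293 cells transiently transfected (about 5 h, Lipofectamine 2000) with rat ghrelinR vector (10 ng) and pNFAT-Luc (100 ng) per well. Compounds added in RPMI1640 with 0.1% dialyzed FBS and incubated overnight at 37 °C. Constitutive NFAT-luciferase signal read by luminescence; viability checked by AlamarBlue.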

[2] = Ratio of free drug concentration in brain of Sprague-Dawley rat model of high-fat diet-induced obesity at 30 mg/kg, po BID for 3 week to IC50 for displacement of [125I]human ghrelin from rat ghrelin receptor expressed in CHO cell membranes; assay type: organism-based; conditions: in vivo, 504 h
Outline: (§2)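 Free concentration = total concentration × free fraction from human plasma protein binding by equilibrium dialysis. Plasma level is AUC0-24/24 h on day 1 of twice-daily oral dosing in HFD-obese SD rats. Brain level is plasma × B/P ratio from normal rats. Each is divided by the binding IC50.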

[3] = molecular target: T1, Growth hormone secretagogue receptor type 1 (Rattus norvegicus, UniProt O08725); experiment: Antagonist activity at rat ghrelin receptor expressed in CHO cells assessed as blocking of human ghrelin-induced response by FLIPR based intracellular Ca2+ mobilization assay; assay type: functional, cell-based
Outline: (§3)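 CHO cells stably expressing rat ghrelinR, loaded with Calcium 3 dye for 2.5 h at room temperature in HBSS with 20 mM Hepes, 2.5 mM probenecid and 1 mg/mL BSA. Compound added, then 1 nM human ghrelin. Response taken as peak fluorescence minus basal.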

Rattus norvegicus [4] = experiment: Inhibition of total calorie intake in Sprague-Dawley rat model of high-fat diet-induced obesity at 30 mg/kg, po BID 3 weeks; assay type: functional, organism-based; conditions: in the assay text read “14 days” for “3 weeks”
Outline: (§4)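 Male SD rats given a 60% fat diet for 10 weeks, habituated 3 weeks to oral vehicle, and randomized to vehicle, treatment or pair-fed groups. Oral dosing twice daily (9:30 am, 6:00 pm) as a 0.5% hydroxypropyl cellulose suspension. Body weight and daily food intake recorded before the morning dose. Pair-fed rats got the previous day's treated-group mean intake plus vehicle.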

Rattus norvegicus [5] = experiment: AUC (0 to 24 hrs) in Sprague-Dawley rat model of high-fat diet-induced obesity at 10 mg/kg, po BID for 3 weeks; assay type: ADME, organism-based; set-up: dose 10 mg/kg, time < 24 hr, route oral; conditions: in vivo
Outline: (§5)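 Male SD rats fed 60% fat diet for 10 weeks, habituated to oral vehicle dosing for 3 weeks. Compound given orally as a suspension in 0.5% hydroxypropyl cellulose at 9:30 am and 6:00 pm. Plasma levels measured on the first dosing day. AUC0-24 from these levels; mean plasma concentration = AUC0-24/24 h.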

[6] = Plasma concentration in Sprague-Dawley rat model of high-fat diet-induced obesity at 10 mg/kg, po BID for 3 weeks; assay type: ADME, organism-based; outline: as §5
Rattus norvegicus [7] = experiment: Inhibition of total calorie intake in Sprague-Dawley rat model of high-fat diet-induced obesity at 10 mg/kg, po BID 3 weeks; assay type: functional, organism-based; conditions: in the assay text read “14 days” for “3 weeks”; outline: as §4
[8] = Protein binding in human plasma at 10 uM incubated for 4 hrs by equilibrium dialysis; assay type: ADME, cell-free; conditions: read-out: PPB
Outline: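 10 µM compound in human plasma dialysed against DPBS pH 7.4 for 4 h at 37 °C by rapid equilibrium dialysis. Plasma and buffer fractions acetonitrile-extracted and quantified by LC/MS/MS.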

[9] = molecular target: Growth hormone secretagogue receptor type 1 (Rattus norvegicus) (UniProt O08725); experiment: Antagonist activity at rat ghrelin receptor expressed in CHO cells assessed as blocking of human ghrelin-induced response by FLIPR based intracellular Ca2+ mobilization assay relative to control; assay type: functional, cell-based; outline: as §3
[10] = Drug concentration in brain of Sprague-Dawley rat model of high-fat diet-induced obesity at 10 mg/kg, po BID for 3 weeks; assay type: ADME, organism-based; conditions: read-out: Drug uptake
Outline: (§6)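 Brain level estimated as mean plasma concentration (AUC0-24/24 h, day 1 of twice-daily oral dosing in HFD-obese SD rats) multiplied by the B/P ratio from normal rats. The ratio divides this by the binding IC50.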

[11] = AUC (0 to 24 hrs) in Sprague-Dawley rat model of high-fat diet-induced obesity at 30 mg/kg, po BID for 3 weeks; assay type: ADME, organism-based; set-up: time < 24 hr, dose 30 mg/kg, route oral; conditions: in vivo; outline: as §5
[12] = Ratio of plasma concentration in Sprague-Dawley rat model of high-fat diet-induced obesity at 10 mg/kg, po BID for 3 week to IC50 for displacement of [125I]human ghrelin from rat ghrelin receptor expressed in CHO cell membranes; assay type: organism-based; conditions: in vivo, 504 h
Outline: (§7)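 Mean plasma concentration (AUC0-24/24 h, day 1 of twice-daily oral dosing in HFD-obese SD rats) divided by the binding IC50.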

[13] = Ratio of free plasma concentration in Sprague-Dawley rat model of high-fat diet-induced obesity at 30 mg/kg, po BID for 3 week to IC50 for displacement of [125I]human ghrelin from rat ghrelin receptor expressed in CHO cell membranes; assay type: organism-based; conditions: in vivo, 504 h; outline: as §2
[14] = Ratio of drug concentration in brain of Sprague-Dawley rat model of high-fat diet-induced obesity at 10 mg/kg, po BID for 3 week to IC50 for displacement of [125I]human ghrelin from rat ghrelin receptor expressed in CHO cell membranes; assay type: organism-based; conditions: in vivo, 504 h; outline: as §6
[15] = molecular target: Growth hormone secretagogue receptor type 1 (Homo sapiens, UniProt Q92847); experiment: Displacement of [125I]human ghrelin from human ghrelin receptor expressed in CHO cell membranes incubated for 30 mins by scintillation counting method
Outline: (§8)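 Membranes from CHO cells stably expressing rat or human ghrelinR (3.34 µg protein) incubated with 0.04 nM [125I]human ghrelin and varied compound concentrations for 30 min at room temperature. Buffer: 50 mM Hepes pH 7.5, 1 mM CaCl2, 5 mM MgCl2, 75 mM NaCl, 0.5% BSA. Membranes filtered and washed; bound radioactivity counted by scintillation.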

Liver microsome = experiment: Metabolic stability in human liver microsomes assessed as metabolic rate at 1 uM incubated for 30 mins in presence of NADPH by LC/MS/MS method; assay type: ADME; conditions: 0.5 h
[16] = Drug concentration in brain of Sprague-Dawley rat model of high-fat diet-induced obesity at 30 mg/kg, po BID for 3 weeks; assay type: ADME, organism-based; conditions: read-out: Drug uptake; outline: as §6
Rattus norvegicus [17] = experiment: Inhibition of daily weight gain in Sprague-Dawley rat model of high-fat diet-induced obesity at 30 mg/kg, po BID for14 days; assay type: functional, organism-based; outline: as §4
[18] = Ratio of plasma concentration in Sprague-Dawley rat model of high-fat diet-induced obesity at 30 mg/kg, po BID for 3 week to IC50 for displacement of [125I]human ghrelin from rat ghrelin receptor expressed in CHO cell membranes; assay type: organism-based; conditions: in vivo, 504 h; outline: as §7
Rattus norvegicus [19] = experiment: Total clearance in Sprague-Dawley rat at 1 mg/kg, iv by LC/MS/MS method; assay type: ADME, organism-based; conditions: in vivo
Outline: (§9)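 Non-fasted SD rats (n = 3/group) dosed 10 mg/kg orally or 1 mg/kg iv in 5% DMSO/10% HPCD in saline. Heparinized plasma sampled 0.08 (iv only) to 24 h. Parameters by noncompartmental analysis.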

[20] = Ratio of drug level in brain to plasma of Sprague-Dawley rat at 1 mg/kg, iv after 2 hrs by LC/MS/MS method; assay type: ADME, organism-based; conditions: read-out: BPR
[21] = Ratio of drug concentration in brain of Sprague-Dawley rat model of high-fat diet-induced obesity at 30 mg/kg, po BID for 3 week to IC50 for displacement of [125I]human ghrelin from rat ghrelin receptor expressed in CHO cell membranes; assay type: organism-based; conditions: in vivo, 504 h; outline: as §6
[22] = molecular target: Growth hormone secretagogue receptor type 1 (Rattus norvegicus) (UniProt O08725); experiment: Antagonist activity at ghrelin receptor in Sprague-Dawley rat primary pituitary cells assessed as inhibition of ghrelin-induced growth hormone secretion incubated for 15 mins by ELISA method relative to control; assay type: cell-based; conditions: Pituitary gland cell
Outline: (§10)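 SD rat (6–8 weeks, male) anterior pituitary cells dispersed with collagenase and papain and cultured 2 days. Cells preincubated 1.5 h in HBSS with 1% BSA, 0.25% glucose and 25 mM HEPES, then treated 15 min at 37 °C with 1 nM ghrelin present. GH in supernatant measured by ELISA. Inhibition = (C−E)/C×100.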

[23] = Ratio of free drug concentration in brain of Sprague-Dawley rat model of high-fat diet-induced obesity at 10 mg/kg, po BID for 3 week to IC50 for displacement of [125I]human ghrelin from rat ghrelin receptor expressed in CHO cell membranes; assay type: organism-based; conditions: in vivo, 504 h; outline: as §2
[24] = Plasma concentration in Sprague-Dawley rat model of high-fat diet-induced obesity at 30 mg/kg, po BID for 3 weeks; assay type: ADME, organism-based; outline: as §5
[25] = Ratio of free plasma concentration in Sprague-Dawley rat model of high-fat diet-induced obesity at 10 mg/kg, po BID for 3 week to IC50 for displacement of [125I]human ghrelin from rat ghrelin receptor expressed in CHO cell membranes; assay type: organism-based; conditions: in vivo, 504 h; outline: as §2
[26] = molecular target: T1, Growth hormone secretagogue receptor type 1; experiment: Inverse agonist activity rat ghrelin receptor expressed in HEK293 cells by luciferase reporter gene assay; assay type: cell-based; outline: as §1
Rattus norvegicus [27] = experiment: Oral bioavailability in Sprague-Dawley rat at 10 mg/kg by LC/MS/MS method; assay type: ADME, organism-based; conditions: in vivo; outline: as §9
[28] = molecular target: T1, Growth hormone secretagogue receptor type 1; experiment: Antagonist activity at ghrelin receptor in Sprague-Dawley rat primary pituitary cells assessed as inhibition of ghrelin-induced growth hormone secretion incubated for 15 mins by ELISA method; assay type: cell-based, Pituitary gland cell; outline: as §10
[29] = molecular target: T1, Growth hormone secretagogue receptor type 1; experiment: Displacement of [125I]human ghrelin from rat ghrelin receptor expressed in CHO cell membranes incubated for 30 mins by scintillation counting method; outline: as §8
[30] = Total clearance in ICR mouse by LC/MS/MS method; assay type: ADME, organism-based; conditions: in vivo
[31] = Oral bioavailability in ICR mouse by LC/MS/MS method; assay type: ADME, organism-based; conditions: in vivo

Growth hormone secretagogue receptor type 1 (Rattus norvegicus), sequence (O08725 whole entry): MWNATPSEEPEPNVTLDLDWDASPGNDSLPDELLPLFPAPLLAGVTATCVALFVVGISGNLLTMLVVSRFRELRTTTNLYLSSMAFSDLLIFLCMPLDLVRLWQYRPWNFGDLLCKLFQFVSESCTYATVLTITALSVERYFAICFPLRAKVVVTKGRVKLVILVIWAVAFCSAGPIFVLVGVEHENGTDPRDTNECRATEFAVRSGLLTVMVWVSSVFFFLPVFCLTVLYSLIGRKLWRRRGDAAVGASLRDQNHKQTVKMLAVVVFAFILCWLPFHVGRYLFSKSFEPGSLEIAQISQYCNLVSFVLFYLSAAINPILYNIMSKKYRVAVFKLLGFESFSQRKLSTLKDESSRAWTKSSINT
T1 sequence (O08725 whole entry): as above
Growth hormone secretagogue receptor type 1 (Homo sapiens, UniProt Q92847), sequence (Q92847 whole entry): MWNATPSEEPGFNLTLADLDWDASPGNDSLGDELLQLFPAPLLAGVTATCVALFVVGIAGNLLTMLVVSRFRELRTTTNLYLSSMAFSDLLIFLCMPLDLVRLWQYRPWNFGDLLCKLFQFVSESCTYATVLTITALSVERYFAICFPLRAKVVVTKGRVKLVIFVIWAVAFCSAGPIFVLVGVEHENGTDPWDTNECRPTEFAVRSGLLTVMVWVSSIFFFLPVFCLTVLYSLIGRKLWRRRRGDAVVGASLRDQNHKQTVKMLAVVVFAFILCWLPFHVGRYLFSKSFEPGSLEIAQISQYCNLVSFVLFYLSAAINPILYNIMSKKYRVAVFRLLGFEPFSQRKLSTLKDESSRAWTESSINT

Efficacy [1] | Ratio [2] | IC50 [3] | AUC (Rattus norvegicus [5]) | concentration at 504 h [6] | fraction unbound at 4 h, 10 µM [8] | Efficacy [9] | concentration at 504 h [10] | AUC at 24 h [11] | Ratio [12] | Ratio [13] | Ratio [14] | IC50 [15] | Drug metabolism (Liver microsome) | Efficacy [22] | IC50 [26] | IC50 [28] | IC50 [29] | SMILES | inhibition (Rattus norvegicus [4]) | inhibition (Rattus norvegicus [7]) | also measured
> 95% | 2 | 13 nM | 1105 ng·h/mL | 91 nM | 0.01 | > 95% | 19 nM | 3310 ng·h/mL | 324 | 97 | 68 | 0.44 nM | 103 pmol/min/mg | > 95% | 5.4 nM | 11.6 nM | 0.28 nM | Cc1ccc(CNC(=O)c2cc(C#CC(C)(C)O)cnc2NCc2ccc3c(c2)OCO3)cc1C(F)F | inactive | inactive | concentration at 504 h [16]: 57 nM; inhibition (Rattus norvegicus [17]): Active; Ratio [18]: 972; CL (Rattus norvegicus [19]): 12.3 mL/min/kg; Kp at 2 h [20]: 0.21; Ratio [21]: 203; Ratio [23]: 0.7; concentration at 504 h [24]: 272 nM; Ratio [25]: 3.2; F (Rattus norvegicus [27]): 23.8%
> 95% | 0.6 | 34 nM | 24901 ng·h/mL | 1890 nM | 0.01 | > 95% | 132 nM | 74700 ng·h/mL | 286 | 8.6 | 19 | 3 nM | 81 pmol/min/mg | > 95% | 26 nM | 36.2 nM | 6.6 nM | COc1ccc(CNC(=O)c2cc(C#CC(C)(C)NC(C)=O)cnc2NCc2ccc3c(c2)OCO3)cc1Cl | inactive | inactive | concentration at 504 h [16]: 370 nM; Ratio [18]: 859; CL (Rattus norvegicus [19]): 27.8 mL/min/kg; Kp at 2 h [20]: 0.07; Ratio [21]: 58; Ratio [23]: 0.2; concentration at 504 h [24]: 5670 nM; Ratio [25]: 2.9; F (Rattus norvegicus [27]): 46.4%
> 95% | – | 100 nM | – | – | – | > 95% | – | – | – | – | – | 0.3 nM | 39 pmol/min/mg | > 95% | 9.8 nM | 32.8 nM | 5.6 nM | COc1ccc(CNC(=O)c2cc(C3=C[C@@H]4CC[C@H](C3)N4C(C)=O)cnc2NCc2ccc3c(c2)OCO3)cc1Cl | – | – | clearance [30]: 180 mL/min/kg; bioavailability [31]: 7.2%
